Active and inactive are the calls of the source. The rule behind the calls is not given here.

Data on two compounds can be found in ChEMBL document CHEMBL4049418, “6-OH-Phenanthroquinolizidine Alkaloid and Its Derivatives Exert Potent Anticancer Activity by Delaying S Phase Progression” (J Med Chem, 2017).

In one experiment the test system is Zip-177. The experiment can be described thus: Cell cycle arrest in human Zip-177 cells assessed as delay in progression of S-phase to G2-phase at 1 to 10 nM pre-treated with aphidicolin for 16 hrs followed by compound addition measured after 24 hrs by propidium iodide staining-based flow cytometric method. It is filed as functional. The essentials:
(§1)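 Exponentially growing cells synchronized in early S phase with 0.2 μg/mL aphidicolin for 16 h. Cells released into fresh medium with or without compound for set times. Ethanol-fixed, stained with PI/RNase, and cell cycle distribution read by flow cytometry. Representative of three independent experiments.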
A general note: Flow cytometry measures light scatter and fluorescence of single cells or particles in a stream.

The test system of experiment [1] is Bel-7402. The experiment can be described thus: Inhibition of DNA synthesis in human Bel7402 cells assessed as BrdU incorporation at 10 nM preincubated for 1 hr followed by BrdU addition for 30 mins by FITC/propidium iodide staining based flow cytometry (reference value: 35.5%). On the set-up: scale not given: the % may be the effect or the level left. In kind it is functional. The essentials: (§2)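 BEL-7402 cells (3 × 10⁵ per well) exposed to compounds 1 h, then labeled with 10 μM BrdU for 30 min; trypsinized, fixed in 70% ethanol at −20 °C ≥1 h, 2 N HCl 20 min, neutralized with 0.1 M borate, stained with anti-BrdU-FITC plus PI 30 min; BrdU-positive cells quantified by flow cytometry; three independent experiments, mean + SD.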

The next experiment deals with L02. The experiment in a line: Antiproliferative activity against human LO2 cells assessed as reduction in viability after 72 hrs by SRB assay. In kind it is cell-based. Particulars: L02, 72 h. The essentials:
(§3)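 Cells seeded and dosed in triplicate for 72 h. Suspension lines (HL-60, K-562, K562/ADR, HL-60/MX2) were read by MTT: 5 mg/mL MTT stock added, 4 h at 37 °C, formazan dissolved in 10% SDS/5% isobutanol/10 mM HCl, A570. Adherent lines were read by SRB: fixed with cold 10% TCA, stained with 0.4% SRB in 1% acetic acid, A540. IC50 from four-parameter logistic fit; mean of ≥3 independent experiments.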

Experiment [2] concerns Bel-7402. The experiment in a line: Induction of DNA damage in human Bel7402 cells assessed as increase in CHK2 phosphorylation at Thr68 residue at 1 to 100 nM after 1 hr by Western blot analysis. It is filed as functional, cell-based. In outline: (§4)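 BEL-7402 cells (1.5 × 10⁵ per well, 12-well plates) exposed to compounds for 1 h. Phospho-Chk1 Ser345, phospho-Chk2 Thr68 and γH2AX detected by Western blot. Camptothecin at 1 μM served as the DNA-damage reference.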

Experiment [3] relates to Bel-7402. The experiment in a line: Induction of apoptosis in human Bel7402 cells assessed as late apoptotic cells at 10 nM after 72 hrs by Annexin V/propidium iodide staining based flow cytometric analysis (reference value: 3.6%). In kind it is functional. In outline:
(§5)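 BEL-7402 cells (3 × 10⁵ per well, 6-well plates) exposed for 72 h. Harvested, PBS-washed, resuspended in cold binding buffer with annexin V–FITC and PI, and stained 15 min in the dark at room temperature. Early apoptotic, late apoptotic and necrotic fractions quantified by flow cytometry.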

Experiment [4] concerns Bel-7402. The experiment in a line: Induction of necrosis in human Bel7402 cells after 72 hrs by trypan blue exclusion assay. It is filed as functional, cell-based. In outline:
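BEL-7402 cells seeded at 5 × 10⁴ per well, exposed to compounds 72 h; trypsinized, stained with 0.4% Trypan blue (9:1 dilution) for 3 min; unstained (viable) and stained (necrotic) cells counted separately on a hemocytometer.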

Experiment [5] has as its system Bel-7402. The experiment in a line: Inhibition of DNA synthesis in human Bel7402 cells assessed as BrdU incorporation at 1 nM preincubated for 1 hr followed by BrdU addition for 30 mins by FITC/propidium iodide staining based flow cytometry (reference value: 35.5%). It is filed as functional. The arrangement: scale not given: the % may be the effect or the level left. The essentials:
as §2
On the technique in general: Dividing cells build labelled thymidine or BrdU into new DNA.

Experiment [6] deals with Bel-7402. The experiment can be described thus: Induction of DNA damage in human Bel7402 cells assessed as increase in CHK1 phosphorylation at Ser345 residue at 1 to 100 nM after 1 hr by Western blot analysis. It is filed as functional, cell-based. The essentials: as §4
A general note: In western blotting, separated proteins are transferred to a membrane and probed.

Experiment [7] has as its system Bel-7402. The experiment can be described thus: Cell cycle arrest in human Bel7402 cells assessed as delay in progression of S-phase to G2-phase at 1 to 3 nM pre-treated with aphidicolin for 16 hrs followed by compound addition measured after 4 hrs by propidium iodide staining-based flow cytometric method. It is filed as functional. The essentials: as §1
A further experiment deals with KB. The experiment can be described thus: Cell cycle arrest in human KB cells assessed as delay in progression of S-phase to G2-phase at 10 nM pre-treated with aphidicolin for 16 hrs followed by compound addition measured up to 12 hrs by propidium iodide staining-based flow cytometric method. In kind it is functional. In outline: as §1
Experiment [8] can be described thus: Selectivity ratio of IC50 for human MRC5 cells to IC50 for human A549 cells. The essentials:
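SRB assay: A549 (F-12, 10% FBS) and MRC-5/MRC-9 (EMEM, 10% FBS) treated in triplicate 72 h, fixed with ice-cold 10% TCA, stained with 0.4% SRB in 1% acetic acid, absorbance 540 nm; IC₅₀ by four-parameter logistic fit, mean of ≥3 independent experiments.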

For experiment [9], the system named is Bel-7402. The experiment in a line: Induction of apoptosis in human Bel7402 cells assessed as early apoptotic cells at 10 nM after 72 hrs by Annexin V/propidium iodide staining based flow cytometric analysis (reference value: 3.66%). It is filed as functional. The essentials:
as §5

In another experiment the test system is MRC5. The experiment can be described thus: Antiproliferative activity against human MRC5 cells assessed as reduction in viability after 72 hrs by SRB assay. In kind it is cell-based. Particulars: MRC5, 72 h. The essentials: as §3
The test system of experiment [10] is Bel-7402. The experiment in a line: Induction of apoptosis in human Bel7402 cells assessed as viable cells at 1 nM after 72 hrs by Annexin V/propidium iodide staining based flow cytometric analysis (reference value: 92.4%). Particulars: Bel-7402, 72 h, read-out: Activity. It is filed as functional.
The subject of experiment [11] is Bel-7402. The experiment in a line: Inhibition of DNA synthesis in human Bel7402 cells assessed as BrdU incorporation at 10 uM preincubated for 1 hr followed by BrdU addition for 30 mins by FITC/propidium iodide staining based flow cytometry (reference value: 35.5%). It is filed as functional. On the set-up: scale not given: the % may be the effect or the level left. The essentials:
as §2

For experiment [12], the system named is Bel-7402. The experiment in a line: Induction of DNA damage in human Bel7402 cells assessed as increase in CHK1 phosphorylation at Ser345 residue at 0.1 to 10 uM after 1 hr by Western blot analysis. It is filed as functional, cell-based. The essentials: as §4
The test system of a further experiment is KB-V1. The experiment in a line: Growth inhibition of human KBV1 cells after 8 days by methylene blue-staining based spectrophotometry. It is filed as functional. Particulars: KB-V1, 192 h.
In experiment [13] the test system is Bel-7402. The experiment can be described thus: Induction of apoptosis in human Bel7402 cells assessed as late apoptotic cells at 1 uM after 72 hrs by Annexin V/propidium iodide staining based flow cytometric analysis (reference value: 3.6%). In kind it is functional. In outline: as §5
Experiment [14] is described as follows: Growth inhibition of human KB-7d cells after 8 days by methylene blue-staining based spectrophotometry. It is filed as functional. The note with it: KB7D, 192 h.
Experiment [15] concerns Bel-7402. The experiment can be described thus: Cell cycle arrest in human Bel7402 cells assessed as accumulation in S-phase at 0.012 to 1 uM after 24 hrs by propidium iodide staining-based flow cytometry. It is filed as functional. The essentials:
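BEL-7402 cells exposed for 24 h, then fixed in 70% ethanol at −20 °C for ≥1 h. Stained with 50 μg/mL propidium iodide plus 10 μg/mL RNase A for 30 min in the dark at room temperature. DNA content read by flow cytometry on ≥1.0 × 10⁴ cells per sample.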

Experiment [16] is described as follows: Growth inhibition of human KB-HU-R cells after 8 days by methylene blue-staining based spectrophotometry. In kind it is functional. The note with it: 192 h.
The subject of experiment [17] is Bel-7402. The experiment in a line: Cell cycle arrest in human Bel7402 cells assessed as delay in progression of S-phase to G2-phase at 0.1 to 1 uM pre-treated with aphidicolin for 16 hrs followed by compound addition measured up to 24 hrs by propidium iodide staining-based flow cytometric method. It is filed as functional. The essentials:
as §1

The test system of a further experiment is K562/Adr. The experiment can be described thus: Effect on P-gp expression in human K562/ADR cells up to 10 uM after 24 hrs by Western blot analysis. It is filed as functional, cell-based.

Usually IC50 stands for the concentration at which inhibition is half-maximal. As to `COc1cc2c3c(c4ccc(O)cc4c2cc1OC)CN1CCCC[C@@H]1C3`, the outcome in the experiment with Zip-177, with Bel-7402 [7] and in the experiment with KB was Active. Also, the Activity is 5.07% in the experiment with Bel-7402 [1]; 14.2% with Bel-7402 [3]; “Dose-dependent effect” with Bel-7402 [4]; 28.6% in the experiment with Bel-7402 [5]; 3.93% in the experiment with Bel-7402 [9]. The IC50 is 2.7 nM in the experiment with L02 and 2.6 nM with MRC5. Also, the outcome in the experiment on Bel-7402 [2] and in the experiment on Bel-7402 [6] was inactive. Moreover, the “Ratio IC50” value in [8] is on record as 3 - 4. For the same compound, the viability at 0.001 µM in the experiment on Bel-7402 [10] is 94.4%.

As usually defined, the GI50 is the concentration that inhibits growth by half. Regarding `COc1cc2c3c(c4cc(OC)c(OC)cc4c2cc1OC)[C@H](O)[C@@H]1CCCN1C3`, the Activity in the experiment on Bel-7402 [11] was determined as 1.9%; with Bel-7402 [13], 1.92%. Besides, the outcome with Bel-7402 [12] and in the experiment with K562/Adr was inactive. The GI50 (in the experiment on KB-V1; in experiment [14]; in [16]) was 30 nM in each case. For the same compound, the outcome with Bel-7402 [15] and in the experiment on Bel-7402 [17] was Active.
